Data published in ChEMBL document CHEMBL1121666, “Synthesis and serotonin-like activity of 2-amino-5,8-dimethoxy-6-methyl-1,2-dihydronaphthalene” (J Med Chem, 1981).

Key:
[1] = test system: Rattus norvegicus; assay: Compound was evaluated for the incidence of serotonin syndrome […] by intraperitoneal administration at the dose 16 mg/kg; 3/3; type: functional
Outline: (§1)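 Male Sprague–Dawley rats (200–300 g) were given the racemic hydrochloride salts intraperitoneally at 1–16 mg/kg, following the Sloviter protocol. A rat was scored positive only when forepaw padding, splayed hindlimbs, and head weaving or tremor were all present. Incidence is reported as responders/rats dosed, with […] rats per dose.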

[2] = test system: Rattus norvegicus; assay: Compound was evaluated for the incidence of serotonin syndrome […] by intraperitoneal administration at the dose 8 mg/kg; 3/8; type: functional
[3] = test system: Rattus norvegicus; assay: Compound was evaluated for the incidence of serotonin syndrome […] by intraperitoneal administration at the dose 4 mg/kg; 0/8; type: functional
[4] = test system: Rattus norvegicus; assay: Compound was evaluated for the incidence of serotonin syndrome […] by intraperitoneal administration at the dose 2 mg/kg; 0/3; type: functional; outline: as §1
[5] = Acid dissociation constant was determined; type: ADME
[6] = test system: Rattus norvegicus; assay: Compound was evaluated for the incidence of serotonin syndrome […] by intraperitoneal administration at the dose 16 mg/kg; 2/3; type: functional; outline: as §1
[7] = test system: Rattus norvegicus; assay: Compound was evaluated for the incidence of serotonin syndrome […] by intraperitoneal administration at the dose 4 mg/kg; 1/3; type: functional; outline: as §1
[8] = test system: Rattus norvegicus; assay: Compound was evaluated for the incidence of serotonin syndrome […] by intraperitoneal administration at the dose 8 mg/kg; 0/3; type: functional; outline: as §1

COc1cc(C)c(OC)c2c1CC(N)CC2.Cl (stereo not given)
Incidence [1]: 3 | Incidence [2]: 3 | Incidence [3]: 0 | Incidence [4]: 0

COc1cc(C)c(OC)c2c1CC(N)C=C2.Cl (stereo not given)
pKa [5]: 8.93 | Incidence [6]: 2 | Incidence [7]: 1 | Incidence [8]: 0 | Incidence [4]: 0

COc1cc(C2CC2N)c(OC)cc1C (stereo not given)
pKa [5]: 8.11
